Where two headings read alike, the source gives them in different places.
What was measured:
Assay type in all cases: cell-based
A549 = assay: MTT cell viability assay, A549; details: for IC50: read-out: IC50(μM) A549
Hela = assay: MTT cell viability assay, Hela; details: for IC50: 48 h
HepG2 = assay: MTT cell viability assay, HepG2; details: for IC50: read-out: IC50(μM) HepG2
MCF-7 = assay: MTT cell viability assay, MCF-7
[1] = test system: human liver cell line L-O2; assay: Cytotoxic activity on human liver cells
Procedure, shortened: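 L-02 cells were grown in DMEM with 10 % FBS and 1 % penicillin–streptomycin at 37 °C, 5 % CO2, then seeded at 2 × 10^4 cells per well in 96-well plates. Test compounds were made as 20 mM DMSO stocks and applied at various concentrations for 48 h. MTT (5 mg/mL stock in PBS) was added for 4 h at 37 °C in the dark. Formazan was dissolved in DMSO and read at 490 nm; triplicate experiments.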

Hela cells [2] = assay: Colony formation assay, Hela; details: 0.5 mM (so in the source), vs 5-Fu 5 μM
Procedure, shortened: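 HeLa cells were seeded at 1500 per well in six-well plates and grown 48 h in regular medium. Cells were exposed to test compound or 5-Fu (positive control) at indicated concentrations for 7 days. They were then PBS-washed, fixed with paraformaldehyde 30 min, stained with crystal violet 30 min, and photographed. Clone formation rate was quantified; mean ± SD of three separate experiments.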

MCF-7 cells = assay: Colony formation assay, MCF-7; details: 0.5 mM (so in the source), vs 5-Fu 5 μM
Procedure, shortened: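 MCF-7 cells grown in DMEM with 10 % FBS and 1 % penicillin–streptomycin at 37 °C, 5 % CO2. Seeded at 1500 cells/well in six-well plates, grown 48 h, then exposed to test compound or 5-Fu for 7 days. Washed with PBS, fixed with paraformaldehyde for 30 min, stained with crystal violet for 30 min, photographed. Clone formation rate quantified; mean ± SD of three separate experiments.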

Hela cells [3] = assay: Annexin V-FITC/PI apoptosis assay; details: 24 h (control 14.06 %)
Hela cells [4] = assay: Hoechst 33,258 staining assay; details: increasing concentration 0.5-4 μM, 24 h
Procedure, shortened: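 HeLa cells seeded at 1 × 10^4/well in twelve-well plates and grown 24 h in regular medium. Treated 24 h with test compound (0, 0.5, 1, 2, 4 μM) or 5-Fu (5.0 μM). Washed twice with PBS, stained with Hoechst 33,258 for 30 min in the incubator, washed, then imaged by fluorescence microscopy for apoptotic nuclear and cell morphology.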

[5] = Homo sapiens, HeLa, read-out: IC50(μM) Hela, MTT, 48 h, Hela
[6] = read-out: IC50(μM) Hela, MTT, Hela
[7] = Homo sapiens, MCF7, 48 h, read-out: IC50(μM) MCF-7, MTT, 48 h, MCF-7
[8] = read-out: IC50(μM) MCF-7, MTT, 48 h, MCF-7

| IC50 (A549; Homo sapiens, A549, 48 h) [µM] | IC50 (Hela; [5]) [µM] | IC50 (Hela; [6]) [µM] | IC50 (HepG2; Homo sapiens, HepG2, 48 h) [µM] | IC50 (MCF-7; [7]) [µM] | IC50 (MCF-7; [8]) [µM] | IC50 (A549; MTT, 48 h, A549) [µM] | IC50 (HepG2; MTT, 48 h, HepG2) [µM] | Molecule | other results |
| --- | --- | --- | --- | --- | --- | --- | --- | --- | --- |
| > 100 | > 100 |  | > 100 | > 100 |  |  |  | COc1cc(OC)c(C(=O)/C=C/c2ccc(OCc3cnc4ccccc4c3)cc2)c(OC)c1 [C9, (E)-3-(4-(quinolin-3-ylmethoxy)phenyl)-1-(2,4,6-trimethoxyphenyl)prop-2-en-1-one] |  |
|  |  | 71.5 ± 1.54 |  |  | > 100 | > 100 | 35.4 ± 1.37 | (E)-3-(3,4-dimethoxyphenyl)-1-(2,4,6-trimethoxyphenyl)prop-2-en-1-one [A3] |  |
|  |  | 38.8 ± 1.21 |  |  | 24.7 ± 0.94 | 70.9 ± 1.82 | 40.7 ± 1.29 | (E)-3-(3-hydroxy-4-methoxyphenyl)-1-(2,4,6-trimethoxyphenyl)prop-2-en-1-one [A5] |  |

Continued, molecule first:

| Molecule | IC50 (A549; Homo sapiens, A549, 48 h) [µM] | IC50 (Hela; [5]) [µM] | IC50 (Hela; [6]) [µM] | IC50 (HepG2; Homo sapiens, HepG2, 48 h) [µM] | IC50 (MCF-7; [7]) [µM] | IC50 (MCF-7; [8]) [µM] | IC50 (A549; MTT, 48 h, A549) [µM] | IC50 (HepG2; MTT, 48 h, HepG2) [µM] | other results |
| --- | --- | --- | --- | --- | --- | --- | --- | --- | --- |
| COc1cc(OC)c(C(=O)/C=C/c2ccc(Br)cn2)c(OC)c1 [B3, (E)-3-(5-bromopyridin-2-yl)-1-(2,4,6-trimethoxyphenyl)prop-2-en-1-one] | 5.19 ± 0.23 | 3.2 | 3.2 ± 0.21 | 5.81 ± 0.37 | 3.85 | 3.85 ± 0.28 |  |  | inhibitory effect on cell viability over time, A549 (A549; MTT at 24 h, 48 h and 72 h): excellent inhibitory effect; fold potency than 5-fluorocrail, Hela (Hela; Hela cells, vs 5-Fu): over 10 fold; inhibitory effect on cell viability over time, Hela (Hela; MTT at 24 h, 48 h and 72 h): excellent inhibitory effect; inhibitory effect on cell viability over time, HepG2 (HepG2; MTT at 24 h, 48 h and 72 h): excellent inhibitory effect; fold potency than 5-fluorocrail, MCF-7 (MCF-7; MCF-7 cells, vs 5-Fu): over 10 fold; inhibitory effect on cell viability over time, MCF-7 (MCF-7; MTT at 24 h, 48 h and 72 h): excellent inhibitory effect; toxicity on normal cells [1]: low toxicity to normal cells; colony formation, Hela (Hela cells [2]): slightly better than the positive control; colony formation, MCF-7 (MCF-7 cells): slightly better than the positive control; apoptosis index (Hela cells [3]; 0.5 μM): 16.78%; apoptosis index (Hela cells [3]; 1 μM): 26.41%; apoptosis index (Hela cells [3]; 2 μM): 30.95%; apoptosis index (Hela cells [3]; 4 μM): 39.8%; morphological changes of Hela cells (Hela cells [4]): cells shrinkage, nuclear division and formation of apoptotic bodies |
| COc1cc(OC)c(C(=O)/C=C/c2ccc(OCc3cc4ccccc4[nH]c3=O)cc2)c(OC)c1 [C10, (E)-3-((4-(3-oxo-3-(2,4,6-trimethoxyphenyl)prop-1-en-1-yl)phenoxy)methyl)quinolin-2(1H)-one] | > 100 | > 100 |  | > 100 | > 100 |  |  |  |  |
| (E)-3-(3,5-dimethoxyphenyl)-1-(2,4,6-trimethoxyphenyl)prop-2-en-1-one [A4] |  |  | 32.3 ± 1.31 |  |  | 32.4 ± 1.29 | 71.2 ± 1.56 | 33.4 ± 1.37 |  |

— PMC9845116 (Saudi Pharmaceutical Journal : SPJ, 2022)
